This is an account of results in PubChem BioAssay AID588830 (Broad Institute, 2011).

Active and inactive are the calls of the source.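 How the source made its calls: active means fitted IC50 for falling signal at or below ten times the top tested dose; inconclusive means flat fit with 30 to 70% signal loss, or poor fit; inactive means the rest.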

The first experiment in a line: short-term cytotoxicity in ldlA[mSR-BI] cells, dose response, cytotoxicity control for SR-BI HDL uptake inhibitor project, cell-based, CellTiter-Glo luminescence, 3 h, dry powder (AID 588830). Particulars: ldlA[mSR-BI] CHO cells viability, CellTiter-Glo ATP, 3 h; at 30 µM (top of the series). Put shortly: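 System: ldlA[mSR-BI] cells | Buffer or medium: Ham's F12 with 10% FCS and PSG | Doses: 8-concentration series per compound, added by pin transfer | Timing: 3 h compound exposure at 37 °C, 10 min reagent incubation | Measured by: Luminescence of cellular ATP via Cell Titer Glo reagent | Measure: Cytotoxicity IC50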
(In general: Cellular ATP, detected with luciferase, serves as a proxy for viable cell number.)
For the compound `C[C@H]1CN([C@@H](C)CO)C(=O)c2cc(NC(=O)Cc3cn(C)c4ccccc34)ccc2O[C@H]1CN(C)S(=O)(=O)c1ccc(F)cc1`, the activity change, negative = cytotoxicity is -1.92% (inactive).

Staying with this experiment, now noted: ldlA[mSR-BI] CHO cells viability, CellTiter-Glo ATP, 3 h; at 35 µM (top of the series).
As for `C[C@H]1CN([C@@H](C)CO)C(=O)c2cccc(NC(=O)Nc3ccccc3)c2O[C@@H]1CN(C)Cc1ccccc1`, the activity change, negative = cytotoxicity was 0.984% (inactive).

For the compound `CCc1sc(N2C(=O)C3C4CCC(C4=C(C)C)C3C2=O)nc1-c1ccccc1` (stereo not drawn), the activity change, negative = cytotoxicity was -2.48% (inactive).

With `O=C(Nc1cccc(NC(=O)c2cc([N+](=O)[O-])ccc2Cl)n1)c1cc([N+](=O)[O-])ccc1Cl`, the activity change, negative = cytotoxicity was -7.2% (inactive).

As for `C[C@H]1CN([C@@H](C)CO)C(=O)c2cccc(NC(=O)Nc3ccc(F)cc3)c2O[C@@H]1CN(C)Cc1ccc(Cl)c(Cl)c1`, the activity change, negative = cytotoxicity is -26.7% (inactive).

Consider `C[C@@H]1CN([C@@H](C)CO)C(=O)c2cc(NC(=O)Cc3cn(C)c4ccccc34)ccc2O[C@@H]1CN(C)S(=O)(=O)c1ccc(F)cc1`, for which the activity change, negative = cytotoxicity was 2.84% (inactive).

Turning to `C[C@@H]1CN([C@H](C)CO)C(=O)c2cc(NC(=O)Cc3cn(C)c4ccccc34)ccc2O[C@H]1CN(C)S(=O)(=O)c1ccc(Cl)cc1`, the activity change, negative = cytotoxicity was -0.219% (inactive).

As to `Nc1ccc(C(=O)Nc2ccc(-c3nc4ccc(NC(=O)c5ccc(N)cc5)cc4[nH]3)cc2)cc1`, the activity change, negative = cytotoxicity is 7.17% (inactive).

In the case of `O=C(Nc1ccc(-c2nc3ccc(NC(=O)c4ccccc4[N+](=O)[O-])cc3[nH]2)cc1)c1ccccc1[N+](=O)[O-]`, the activity change, negative = cytotoxicity was 6.32% (inactive).

Turning to `C[C@H]1CN([C@@H](C)CO)C(=O)c2cccc(NC(=O)Nc3ccccc3)c2O[C@@H]1CN(C)Cc1ccc(Cl)c(Cl)c1`, the activity change, negative = cytotoxicity was -15.5% (inactive).

For the compound `O=C(Nc1ccc(Cl)cc1C(=O)c1ccc(Cl)cc1)c1cc(Br)ccc1NS(=O)(=O)c1ccc(Cl)cc1`, the activity change, negative = cytotoxicity is -10% (inactive).

On to `COc1ccc(-c2nnn(CC(=O)N(C3CCCCC3)C(C)C(=O)NC3CCCC3)n2)cc1OC` (stereo not drawn), for which the activity change, negative = cytotoxicity was -4.74% (inactive).

For the compound `C[C@@H]1CN([C@H](C)CO)C(=O)c2cc(NC(=O)Cc3cn(C)c4ccccc34)ccc2O[C@@H]1CN(C)S(=O)(=O)c1ccc(F)cc1`, the activity change, negative = cytotoxicity is 2.73% (inactive).

In the case of `O=C(Nc1cc(C(F)(F)F)ccc1Cl)c1ccccc1NS(=O)(=O)c1ccc(Cl)cc1`, the activity change, negative = cytotoxicity is -7.07% (inactive).

On to `CC(C)NC(=O)Nc1cccc2c1O[C@H](CN(C)Cc1ccc(Cl)c(Cl)c1)[C@@H](C)CN([C@@H](C)CO)C2=O`, for which the activity change, negative = cytotoxicity was 3.31% (inactive).

Turning to `O=C(Nc1ccc(-c2nc3cc(NC(=O)c4ccccc4[N+](=O)[O-])ccc3o2)cc1)c1ccccc1[N+](=O)[O-]`, the activity change, negative = cytotoxicity is 1.25% (inactive).

Regarding `Cc1cc(SC(C)C(=O)Nc2ncc(Cl)cc2Cl)nc2ccccc12` (stereo not drawn), the activity change, negative = cytotoxicity is -10.7% (inactive).

For the compound `CCOC(=O)Nc1cccc(NC(=O)c2cc(OC)cc(OC)c2)c1`, the activity change, negative = cytotoxicity is -7.68% (inactive).

For the compound `O=C(Nc1ccc(-c2nc3ccc(NC(=O)c4ccc(Cl)cc4)cc3[nH]2)cc1)c1ccc(Cl)cc1`, the activity change, negative = cytotoxicity is 3.4% (inactive).

Regarding `COc1cccc(-c2csc(N3CCN(C(=S)Nc4cccc(Cl)c4)CC3)n2)c1`, the activity change, negative = cytotoxicity was -9.99% (inactive).

Regarding `C[C@@H]1CN([C@H](C)CO)C(=O)c2cc(NC(=O)Cc3cn(C)c4ccccc34)ccc2O[C@H]1CN(C)S(=O)(=O)c1ccccc1`, the activity change, negative = cytotoxicity was 1.08% (inactive).

As for `C[C@H](CO)N1C[C@H](C)[C@H](CN(C)S(=O)(=O)c2ccc(F)cc2)Oc2ccc(NC(=O)CCC(F)(F)F)cc2C1=O`, the activity change, negative = cytotoxicity is -1.99% (inactive).

As to `CC(C)(C)NC(=O)N1CCN(c2ncccc2C(F)(F)F)CC1`, the activity change, negative = cytotoxicity was -3.5% (inactive).

On to `C[C@H](CO)N1C[C@H](C)[C@@H](CN(C)S(=O)(=O)c2ccc(F)cc2)Oc2ccc(NC(=O)Cc3cn(C)c4ccccc34)cc2C1=O`, for which the activity change, negative = cytotoxicity is -0.528% (inactive).

On to `O=C(Nc1ccccc1)c1ccccc1NS(=O)(=O)c1ccc(Cl)cc1`, for which the activity change, negative = cytotoxicity was -7.39% (inactive).

For `C[C@@H]1CN([C@H](C)CO)C(=O)c2cc(NC(=O)Cc3cn(C)c4ccccc34)ccc2O[C@H]1CN(C)C(=O)Nc1ccc(F)cc1`, the activity change, negative = cytotoxicity is 4.57% (inactive).

For the compound `O=C(Nc1ccc(-c2nc3cc(NC(=O)c4ccccc4Cl)ccc3o2)cc1)c1ccccc1Cl`, the activity change, negative = cytotoxicity was 11.9% (inactive).

With `C[C@H]1CN([C@@H](C)CO)C(=O)c2cc(NC(=O)Cc3cn(C)c4ccccc34)ccc2O[C@@H]1CN(C)S(=O)(=O)c1ccc(F)cc1`, the activity change, negative = cytotoxicity is 1.18% (inactive).

On to `COc1ccc([C@H]2CC(=O)C=C(c3cccc4c3sc3ccccc34)C2)cc1OC`, for which the activity change, negative = cytotoxicity is -5.27% (inactive).

As for `CCOC(=O)N1CCC(NC(=O)c2ccc3c(c2)N(Cc2ccc(F)cc2)CCS3)CC1`, the activity change, negative = cytotoxicity is -4.76% (inactive).

As to `Cc1cc(C)n(CC(=O)NC2CCCc3c2cnn3-c2ccc(C)c(C)c2)n1` (stereo not drawn), the activity change, negative = cytotoxicity is -4.16% (inactive).

Take `C[C@@H]1CN([C@@H](C)CO)C(=O)c2cc(NC(=O)Cc3cn(C)c4ccccc34)ccc2O[C@H]1CN(C)S(=O)(=O)c1ccc(F)cc1`: the activity change, negative = cytotoxicity was -8.52% (inactive).

In the case of `N#Cc1sc2nc(C3CC3)cc(-c3ccc(Cl)cc3)c2c1N`, the activity change, negative = cytotoxicity was -7.15% (inactive).

As to `C[C@@H]1CN([C@H](C)CO)C(=O)c2cc(NC(=O)Cc3cn(C)c4ccccc34)ccc2O[C@H]1CN(C)S(=O)(=O)c1ccc(F)cc1`, the activity change, negative = cytotoxicity was 1.06% (inactive).

Consider `CC(C)OCCCNC(=O)c1ccc(C2SCC(=O)N2Cc2ccco2)cc1` (stereo not drawn), for which the activity change, negative = cytotoxicity is -4.74% (inactive).

Regarding `O=C(Nc1ccccc1Cl)c1ccccc1NS(=O)(=O)c1ccccc1`, the activity change, negative = cytotoxicity is -1.11% (inactive).

Regarding `C[C@H](CO)N1C[C@H](C)[C@H](CN(C)S(=O)(=O)c2ccc(F)cc2)Oc2ccc(NS(C)(=O)=O)cc2C1=O`, the activity change, negative = cytotoxicity was -6.43% (inactive).

For `Cc1cc(C)c2c(c1)NC(c1cc3c(cc1Br)OCO3)C1CC=CC21` (stereo not drawn), the activity change, negative = cytotoxicity is -9.46% (inactive).

For `C[C@H]1CN([C@@H](C)CO)C(=O)c2cccc(N(C)C)c2O[C@@H]1CN(C)Cc1ccc(Cl)c(Cl)c1`, the activity change, negative = cytotoxicity was -3.41% (inactive).

For `O=C(Nc1cc(Cl)ccc1Cl)c1cc(Br)ccc1NS(=O)(=O)c1ccc(Cl)c([N+](=O)[O-])c1`, the activity change, negative = cytotoxicity was -11.2% (inactive).

As for `O=C(Nc1ccc(-c2nc3cc(NC(=O)c4ccc(NC(=O)c5cccc6ccccc56)cc4)ccc3[nH]2)cc1)c1ccc(NC(=O)c2cccc3ccccc23)cc1`, the activity change, negative = cytotoxicity was 2.1% (inactive).

`COc1ccc(OC)c(CCNC(=O)c2ccc3c(c2)N(Cc2ccc(F)cc2)CCS3)c1`: the activity change, negative = cytotoxicity was -5.33% (inactive).

In the case of `Cc1ccccc1NC(=O)NCC1CCN(c2ccc(S(=O)(=O)N3CCOCC3)cc2)CC1`, the activity change, negative = cytotoxicity was -8.7% (inactive).

Regarding `C[C@H](CO)N1C[C@H](C)[C@H](CN(C)S(=O)(=O)c2ccc(F)cc2)Oc2ccc(NC(=O)Cc3cn(C)c4ccccc34)cc2C1=O`, the activity change, negative = cytotoxicity is -10% (inactive).

Turning to `C[C@@H]1CN([C@H](C)CO)C(=O)c2cc(NC(=O)Cc3cn(C)c4ccccc34)ccc2O[C@H]1CN(C)S(C)(=O)=O`, the activity change, negative = cytotoxicity was 3.58% (inactive).

`C[C@H]1CN([C@@H](C)CO)C(=O)c2cccc(NC(=O)Nc3ccccc3)c2O[C@@H]1CN(C)C`: the activity change, negative = cytotoxicity was -1.76% (inactive).

Regarding `CC(OC(=O)c1cccc(NS(C)(=O)=O)c1)C(=O)Nc1ccc(N2CCOCC2)cc1` (stereo not drawn), the activity change, negative = cytotoxicity was -7.82% (inactive).

Turning to `CCc1cc2cc3c(cc2nc1SCC(=O)OC(C)C)OCO3`, the activity change, negative = cytotoxicity was -2% (inactive).

`CNC[C@@H]1Oc2ccc(NC(=O)Cc3cn(C)c4ccccc34)cc2C(=O)N([C@H](C)CO)C[C@H]1C`: the activity change, negative = cytotoxicity was -4.04% (inactive).

Consider `C[C@H]1CN([C@@H](C)CO)C(=O)c2cc(NC(=O)Nc3ccccc3)ccc2O[C@@H]1CN(C)Cc1ccc(Cl)c(Cl)c1`, for which the activity change, negative = cytotoxicity is -3.67% (inactive).

As to `CCC(=O)N1CCc2cc(-c3csc(NC(=O)c4ccco4)n3)ccc21`, the activity change, negative = cytotoxicity was -8.77% (inactive).

Take `CCn1c(COc2c(C)cccc2C)nnc1SCC(=O)N1CCN(c2ccccc2)CC1`: the activity change, negative = cytotoxicity was -9.72% (inactive).

Consider `C[C@H](CO)N1C[C@H](C)[C@H](CN(C)S(=O)(=O)c2ccc(F)cc2)Oc2ccc(NC(=O)Cc3ccccc3)cc2C1=O`, for which the activity change, negative = cytotoxicity is -1.65% (inactive).

As to `COC(=O)c1cn(C(=O)c2cccc3ccccc23)c2ccccc12`, the activity change, negative = cytotoxicity is -13.3% (inactive).

As for `C[C@H]1CN([C@@H](C)CO)C(=O)c2cccc(NS(C)(=O)=O)c2O[C@@H]1CN(C)Cc1ccc(Cl)c(Cl)c1`, the activity change, negative = cytotoxicity is 1.6% (inactive).

With `C[C@@H]1CN([C@H](C)CO)C(=O)Cc2cc(NC(=O)Cc3cn(C)c4ccccc34)ccc2O[C@H]1CN(C)S(=O)(=O)c1ccc(F)cc1`, the activity change, negative = cytotoxicity was 1.4% (inactive).

Take `C[C@H]1CN([C@@H](C)CO)C(=O)c2cccc(NC(=O)Nc3ccccc3)c2O[C@@H]1CN(C)S(C)(=O)=O`: the activity change, negative = cytotoxicity is -1.01% (inactive).

Staying with this experiment, now noted: ldlA[mSR-BI] CHO cells viability, CellTiter-Glo ATP, 3 h; at 68 µM (top of the series).
For the compound `CCOc1ccc(NC(=O)CN2CCN(CC(=O)Nc3cc(OC)cc(OC)c3)CC2)cc1`, the activity change, negative = cytotoxicity is -11.7% (inactive).
